Screens: PubChem, several laboratories
Only some compounds are listed: those with a hit (about 4% of all), similar ones and a draw of the others.
DAGLB inh: diacylglycerol lipase beta (human) inhibition | HEK293T DAGLB membrane lysate, EnzChek fluorogenic substrate | inhibition, % at 5.17 µM | 340,000 tested, 0.059% active; in the data active = inhibition above about 34%
Target sequence (Q8NCG7 whole entry, looked up): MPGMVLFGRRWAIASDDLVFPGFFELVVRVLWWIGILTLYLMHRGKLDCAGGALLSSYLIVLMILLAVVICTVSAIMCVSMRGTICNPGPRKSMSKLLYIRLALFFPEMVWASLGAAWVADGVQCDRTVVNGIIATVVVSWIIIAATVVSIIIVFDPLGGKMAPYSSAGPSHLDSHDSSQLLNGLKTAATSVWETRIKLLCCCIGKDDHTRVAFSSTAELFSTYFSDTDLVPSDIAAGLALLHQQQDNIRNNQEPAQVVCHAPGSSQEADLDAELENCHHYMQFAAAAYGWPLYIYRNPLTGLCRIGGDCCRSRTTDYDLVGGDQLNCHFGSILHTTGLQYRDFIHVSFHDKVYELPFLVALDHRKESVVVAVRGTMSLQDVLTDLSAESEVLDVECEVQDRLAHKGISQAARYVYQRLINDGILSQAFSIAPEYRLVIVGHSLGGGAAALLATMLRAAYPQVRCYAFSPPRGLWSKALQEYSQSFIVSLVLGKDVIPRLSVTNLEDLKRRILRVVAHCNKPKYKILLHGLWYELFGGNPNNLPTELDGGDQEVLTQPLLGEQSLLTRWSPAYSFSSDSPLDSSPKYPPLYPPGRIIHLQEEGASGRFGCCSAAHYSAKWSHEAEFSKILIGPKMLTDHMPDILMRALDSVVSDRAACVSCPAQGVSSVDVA
MPTP block: blocks calcium-induced mitochondrial swelling; isolated mouse mitochondria, Ca2+ swelling absorbance, 30 min; inhibition, % at 10 µM; 360,000 tested, 1.4% active; AID 602449;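 active = inhibition of 50% or more, scaled per plate between neutral and stimulator controls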
TAAR1 ag: human TAAR1 agonism; CHO RD-HGA16 TAAR1, Fluo-8 calcium fluorescence; vehicle wells 0%, saturating PEA agonist 100%; activation, % at 3 µM; 360,000 tested, 0.99% active; AID 624467;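 active = activation above the mean activation of all test compounds in the run plus 3 SD, cut at about 38% in these data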
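Assay system: CHO-derived RD-HGA16 cells with stable Gα16 and human TAAR1; timing: 17-24 h seeding, 75 min 37 °C dye, 30 min RT; read-out: % activation from peak over basal fluorescence ratio, DMSO-to-PEA scaled; measured by: kinetic Fluo-8 calcium fluorescence; benchmarks: low control DMSO, high control PEA (EC100); doses: 3 µM single concentration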
TAAR1 antag: human TAAR1 antagonism. inhibition, % at 3 µM. 360,000 tested, 1.5% active. CHO RD-HGA16 TAAR1, Fluo-8 calcium fluorescence, antagonist;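 active = inhibition above a per-plate cutoff, the mean inhibition of test compounds on that plate plus 3 SD, cut at about 49% in these data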
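System: RD-HGA16 CHO cells with stable hTAAR1 and Gα16 | Probe or stimulus: EC80 β-phenethylamine stimulus | Dosing: 3 µM, single point | Times: Dye loading 75 min at 37 °C, then 30 min room temperature | Measured by: Fluo-8 calcium-sensitive fluorescence | Read-out basis: % inhibition of agonist calcium response | Replicates: n of 1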
GPR7 antag: human neuropeptides B/W receptor 1 antagonism | P48145 | GPR7-expressing cells, fluorescence antagonist assay | inhibition, % at 4.4 µM | 290,000 tested, 1.1% active | AID 1861; in the data active = inhibition above about 16%, passing the limit was not always enough;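 note: cells stimulated with the agonist NPW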
GPR7 antag conf: human GPR7 antagonism, confirmation assay. shares compounds with GPR7 antag. GPR7-expressing cells, calcium fluorescence antagonist mode. inhibition, % at 4.4 µM. 2,400 tested, 52% active; in the data active = inhibition above about 24%;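 note: stimulated with the GPR7 agonist NPW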
MCHR1 antagonist: MCHR1 (human) antagonism in GPR7 counter-screen | shares compounds with GPR7 antag | MCHR1-expressing cells, fluorescence antagonist assay | inhibition, % at 4.4 µM | 2,400 tested, 62% active | AID 2148; in the data active = inhibition above about 22%
Of the large screens only hits and unclear results are named; the others gave an inactive call (follow-up assays come after a bar, where shown).

CCC(C)(C)c1ccc(OCCCC[n+]2ccc(C)cc2)c(C(C)(C)CC)c1	GPR7 antag 69.0 (no result: DAGLB inh, MPTP block) | GPR7 antag conf 74.3 | MCHR1 antagonist 83.3
CCN1/C(=C\C=C2\C(=O)N(C)C(=S)N2C)Sc2ccccc21	none
Cc1cc(C)nc(/N=C(\N)Nc2ccc(-c3ccccc3)cc2)n1	TAAR1 ag 58.4, TAAR1 antag 64.0, GPR7 antag 64.9 | GPR7 antag conf 65.5 | MCHR1 antagonist 80.8
c1ccc(Nc2nc(-c3ccncc3)nc3ccccc23)cc1	none
CC1(C)C(=O)Nc2ccccc2N1C(=O)COC(=O)c1ccc(NC(N)=O)cc1	none (no result: GPR7 antag)
NS(=O)(=O)c1ccc(CNC(=O)c2cc(-c3cccnc3)nc3ccccc23)cc1	none
CC(C)NC(=O)NC(=O)CSc1nnc(COc2ccccc2F)n1C(C)C1CC2CCC1C2 (centres undefined)	GPR7 antag 32 (no result: TAAR1 ag, TAAR1 antag) | GPR7 antag conf 28 | MCHR1 antagonist 54
Cc1ccc(NC(=O)CN(C)C2CCCCC2)cc1Cl	GPR7 antag 25 | GPR7 antag conf inactive | MCHR1 antagonist 24
Cc1ccccc1C(=O)Nc1ccc2c(c1)CCCN2C(=O)c1cccs1	GPR7 antag 25 | GPR7 antag conf inactive | MCHR1 antagonist 35
CCOC(=O)c1sc2nc(C)nc(N3CCCCC3C)c2c1C (centres undefined)	none (no result: DAGLB inh)
CC1(C(=O)NCCC#N)CCN1C(=O)C1(c2ccccc2)CCCC1 (centres undefined)	none (no result: DAGLB inh, GPR7 antag)
Cc1cc(C)nc(N/N=C/c2c[nH]c3ccccc23)n1	none
CC1CC(C)C[N+](=C2C=C(N3CCCC3)CC(C)(C)C2)C1 (centres undefined)	GPR7 antag 50 | GPR7 antag conf 58 | MCHR1 antagonist 53
S=C1NCN(CC2CC2)CN1	none (no result: DAGLB inh, MPTP block, GPR7 antag)
C=CCN(CC(=O)Nc1c(C)cccc1CC)C(=O)SCCC	GPR7 antag 26.6 | GPR7 antag conf inactive | MCHR1 antagonist inactive
O=C(Nc1ccc(Cl)cc1)N1CCCN(Cc2ccc(F)cc2)C1	GPR7 antag 88 | GPR7 antag conf 43 | MCHR1 antagonist 42
CCCCN(C)CC(O)Cn1cc(/C=C/C(=O)c2ccc(OCC)cc2)c2ccccc21 (centres undefined)	GPR7 antag 32 (no result: DAGLB inh, MPTP block, TAAR1 ag, TAAR1 antag) | GPR7 antag conf 36 | MCHR1 antagonist 55
O=C(NCc1ccco1)C(=O)NN=Cc1ccccc1O	none (no result: DAGLB inh, MPTP block, GPR7 antag)
C=C(C)C(=O)Nc1ccc2nn(-c3ccccc3O)nc2c1	none (no result: GPR7 antag)
Cc1ccc(C2CC(C(F)F)n3ncc(C(=O)Nc4c(C)nn(Cc5c(F)cccc5Cl)c4C)c3N2)cc1 (centres undefined)	GPR7 antag 24 | GPR7 antag conf 56 | MCHR1 antagonist 27
CC(=O)C1=C(c2ccccc2)NC(=S)NC1c1cc(Cl)c(OC(C)C)c(Cl)c1 (centres undefined)	GPR7 antag 29 | GPR7 antag conf 56 | MCHR1 antagonist 57
CCOC(=O)Cc1csc(NC(=O)C(C)c2ccc([N+](=O)[O-])cc2)n1 (centres undefined)	TAAR1 ag 50, GPR7 antag 74 | GPR7 antag conf 49 | MCHR1 antagonist 54
CC(C)C(NC(=O)c1ccccc1)C(=O)NCc1ccccn1 (centres undefined)	GPR7 antag 35 | GPR7 antag conf inactive | MCHR1 antagonist inactive
O=C(NCC1CCCO1)C1CCCN(S(=O)(=O)c2cccc(C(F)(F)F)c2)C1 (centres undefined)	GPR7 antag 24.0 | GPR7 antag conf inactive | MCHR1 antagonist inactive
O=C(Nc1cccc(Cl)c1)Nc1cccc(C(=O)O)c1	none (no result: DAGLB inh)
COc1ccc(OC)c(N(C(=O)c2ccco2)C(C(=O)NC2CCCC2)c2cc(OC)c(OC)c(OC)c2)c1 (centres undefined)	GPR7 antag 32 | GPR7 antag conf inactive | MCHR1 antagonist inactive
COc1ccc(CCNC(=O)c2cc(C(=O)c3cc(Cl)ccc3O)cn(CCc3ccc(OC)cc3)c2=O)cc1	none
c1ccc(-n2ncc3c(NCc4ccco4)ncnc32)cc1	GPR7 antag 24 | GPR7 antag conf 48 | MCHR1 antagonist 44
CCOC(=O)C1=C(C(=O)OCC)c2ccc(OC)c(OC)c2C1	none (no result: GPR7 antag)
C=CCN=C1NC(c2ccc(Cl)cc2)C(C(=O)OC)=C(C)N1Cc1ccccc1C(F)(F)F (centres undefined)	none (no result: DAGLB inh, MPTP block, GPR7 antag)
O=C(Nc1ccc(F)c(Cl)c1)C1CCCC1	none (no result: DAGLB inh, GPR7 antag)
